Experimental data: publication PMC8395708 (JACS Au, 2021)

Assays:
[1] = type: in vivo, C57BL/6JNarl mice; conditions: mice, oral gavage 13.25 mg/kg
[2] = NO release, Nitrate/Nitrite Colorimetric Assay; type: physicochemical; conditions: degradation of BSA-bound DNIC, PBS pH 7.4
Outline: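 25 μM test compound was left to degrade under air for 2 d in 50 mM phosphate pH 7.4, SIF or SGFsp, or with BSA in PBS pH 7.4. For nitrate/nitrite, 10 μL sample was diluted in kit buffer with enzyme cofactor and nitrate reductase for 1 h at room temperature. NO equivalents were calculated from 0–35 μM nitrite/nitrate standard curves.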

[3] = Effect of BSA or L-cysteine on degradation of DNIC-1 in PBS; type: physicochemical
Outline: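 UV-vis stability: 25 μM test compound with 10 mg/mL BSA in PBS pH 7.4 at 37 °C under air. […] The same design was used with 150 μM L-cysteine instead of BSA, and with BSA under anaerobic conditions. Three independent experiments.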

[4] = biological target: bovine serum albumin (BSA) (Bos taurus, UniProt P02769); test: Reaction of DNIC-1 with bovine serum albumin; type: binding; conditions: PBS pH 7.4, 37 °C, EPR
Sequence of bovine serum albumin (BSA) (P02769 25-607): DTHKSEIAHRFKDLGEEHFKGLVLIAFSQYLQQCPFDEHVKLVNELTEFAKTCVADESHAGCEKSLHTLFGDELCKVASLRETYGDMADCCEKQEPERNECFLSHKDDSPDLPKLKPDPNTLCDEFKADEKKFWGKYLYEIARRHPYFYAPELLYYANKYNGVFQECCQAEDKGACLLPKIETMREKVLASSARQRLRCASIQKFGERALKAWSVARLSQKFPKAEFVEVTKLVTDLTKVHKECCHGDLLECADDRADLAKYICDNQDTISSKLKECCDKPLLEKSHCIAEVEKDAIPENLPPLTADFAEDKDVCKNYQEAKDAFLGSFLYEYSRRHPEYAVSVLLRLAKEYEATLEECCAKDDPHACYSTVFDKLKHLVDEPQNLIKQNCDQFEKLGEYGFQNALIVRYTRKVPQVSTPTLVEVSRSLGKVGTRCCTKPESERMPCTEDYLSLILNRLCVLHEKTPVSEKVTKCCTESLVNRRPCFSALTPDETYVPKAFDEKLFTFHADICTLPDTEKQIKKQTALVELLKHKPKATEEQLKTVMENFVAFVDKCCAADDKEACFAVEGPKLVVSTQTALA

Row | Substance | half-life in the small intestine [1] | released nitric oxide [2] | half-life of BSA-bound DNIC (UV-vis decay at 384 and 565 nm) ([3]; 25 μM DNIC-1 + 10 mg/mL BSA, PBS pH 7.4, aerobic, 37 °C) | half-life of BSA-bound DNIC (decay of EPR signal) ([3]; 25 μM DNIC-1 + 50 mg/mL BSA, PBS pH 7.4, aerobic, 37 °C, EPR) | stability under anaerobic condition ([3]; 10 mg/mL BSA, PBS pH 7.4, 37 °C, 24 h, anaerobic) | reaction time to plateau of BSA-bound DNIC formation [4]
1 | [(NO)2Fe(SR)(mucin)] (R = CH2CH2OH) [mucin-bound DNIC] | 3.0 ± 0.6 h |  |  |  |  | 
2 | [(NO)2Fe(SR)(BSA)] (R = CH2CH2OH) [BSA-bound DNIC] |  | ~1.4 equiv | 3.5 ± 0.3 h | 3.5 ± 0.2 h | No change of the UV–vis spectra | 15 min
